Activity calls are given as the source filed them. No cut-off for these calls is given here. Square brackets hold non-standard residues; d marks the D form. Peptide text beside a SMILES is read from it. Hyp = O=C(O)[C@@H]1C[C@@H](O)CN1; Ahx = NCCCCCC(=O)O
Key:
MCF7 [1] = assay: Antitumor activity against human MCF7 cells xenografted in BALB/c nude mouse assessed as reduction in tumor weight at 12.5 mg/kg, ip administered every 2 days in presence of 50 mg/kg JQ1; assay type: functional, organism-based
In short: (§1)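 Female BALB/c nude mice given 5 × 10^6 cells sc (MCF7 mice with E2 10^-2 M every 2 days), randomised at ~50 mm3. Peptide 12.5 mg/kg ip (saline) every 2 days, plus JQ1 50 mg/kg ip (DMSO/10% HPBCD 1:10) every 2 days or iJMJD6 12.5 mg/kg ip (DMSO/PBS 1:20). Caliper volume every 2 days; tumours weighed at the end.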

MCF7 [2] = assay: Antitumor activity against human MCF7 cells xenografted in BALB/c nude mouse assessed as reduction in tumor growth at 25 mg/kg, ip administered every 2 days; assay type: functional, organism-based
In short: (§2)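 Female BALB/c nude mice, 4–6 wk, given 5 × 10^6 cells in PBS subcutaneously; MCF7 mice also had E2 (10^-2 M) brushed on the neck every 2 days. Randomised at ~50 mm3. Peptide in 0.9% saline, 25 mg/kg ip every 2 days. Caliper volume (1/2 × L × W²) every 2 days.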

[3] = Toxicity in BALB/c mouse xenografted with human MCF7 cells assessed as change in body weight at 12.5 mg/kg, ip administered every 2 days in presence of 12.5 mg/kg JMJD6 inhibitor; assay type: organism-based; conditions: in vivo, 48 h
In short: (§3)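 Female BALB/c nude mice carried MCF7 xenografts (5 × 10^6 cells sc, E2 10–2 M brushed every 2 days) and were randomized at about 50 mm3. Peptide was given at 12.5 mg/kg ip every 2 days, and iJMJD6 (DMSO/PBS 1:20) at 12.5 mg/kg ip every other day, alone or combined. Body and organ weights were recorded.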

MCF7 [4] = assay: Antiproliferative activity against human MCF7 cells at 10 uM incubated for 1 week in presence of fulvestrant by CellTiter 96 Aqueous One Solution based assay; assay type: functional, cell-based; conditions: time 1.0 weeks
In short: (§4)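 Cells seeded at 2 × 10^3/well and treated with peptide (10 μM) alone or combined with JQ1 (5 μM), iJMJD6 (10 μM) or ICI (2.5 μM), as the line states. Viability read by MTS reagent, 1 h at 37 °C, A490. Three biological repeats.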

MDA-MB-231 [5] = assay: Antiproliferative activity against human MDA-MB-231 cells at 10 uM incubated for 1 week in presence of 5 uM JQ1 by CellTiter 96 Aqueous One Solution based assay; assay type: functional, cell-based; conditions: time 1.0 weeks; in short: as §4
[6] = Downregulation of c-Myc protein expression in BALB/c mouse tumor xenografted with human MDA-MB-231 cells assessed as fold change in remaining c-Myc level at 25 mg/kg, ip administered every 2 days by immunoblotting analysis; assay type: functional
In short: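 Female BALB/c nude mice (4–6 weeks) carry subcutaneous MCF7 or MDA-MB-231 grafts (5 × 10^6 cells). MCF7 mice are brushed with E2 (10–2 M) every 2 days. Dosing starts at ~50 mm3: peptide in normal saline, ip every 2 days. Tumour lysates are immunoblotted with β-actin as loading control; repeated three times.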

[7] = Downregulation of c-Myc protein expression in human MCF7 cells assessed as fold change in remaining c-Myc level at 10 uM incubated for 24 hrs by immunoblotting analysis (reference value: 1); assay type: functional
In short: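 Cells (MCF7 or MDA-MB-231 in DMEM, 10% FBS, 37 °C, 5% CO2) are treated with peptide for 24 h. Lysates are taken in Tris/NaCl/EDTA/1% Triton buffer and run on 10% SDS-PAGE. Immunoblots are normalised to β-actin loading control; three repeats.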

MDA-MB-231 [8] = assay: Antitumor activity against human MDA-MB-231 cells xenografted in BALB/c nude mouse assessed as reduction in tumor volume at 12.5 mg/kg, ip administered every 2 days in presence of 50 mg/kg JQ1; assay type: functional, organism-based; in short: as §1
[9] = Toxicity in BALB/c mouse xenografted with human MCF7 cells assessed as change in lung weight at 12.5 mg/kg, ip administered every 2 days in presence of 50 mg/kg JQ1; assay type: organism-based; conditions: in vivo, 48 h
[10] = Toxicity in BALB/c mouse xenografted with human MDA-MB-231 cells assessed as change in lung weight at 12.5 mg/kg, ip administered every 2 days in presence of 50 mg/kg JQ1; assay type: organism-based; conditions: in vivo, 48 h
In short: (§5)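 Female BALB/c nude mice (4–6 weeks) carried sc MDA-MB-231 xenografts (5 × 10^6 cells) and were randomized at about 50 mm3. Peptide (12.5 mg/kg ip in saline) and JQ1 (50 mg/kg ip, DMSO/10% HPBCD 1:10) were given every 2 days, alone or combined. Body weight was recorded, and heart, liver, spleen, lung and kidney morphology and weight were assessed.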

[11] = Toxicity in BALB/c mouse xenografted with human MCF7 cells assessed as change in body weight at 2.5 mg/kg, ip administered every 2 days in presence of 12.5 mg/kg fulvestrant; assay type: organism-based; conditions: in vivo, 48 h
Mus musculus = assay: Downregulation of N-myc mRNA expression in BALB/c mouse tumor xenografted with human MCF7 cells at 25 mg/kg, ip administered every 2 days by RT-qPCR analysis; assay type: functional, organism-based
[12] = Toxicity in BALB/c mouse xenografted with human MCF7 cells assessed as change in spleen at 12.5 mg/kg, ip administered every 2 days in presence of 12.5 mg/kg JMJD6 inhibitor; assay type: organism-based; conditions: in vivo, 48 h; in short: as §3
T47D = assay: Inhibition of colony formation in human T47D cells at 10 uM incubated for 2 weeks in presence of fulvestrant by crystal violet staining based assay; assay type: functional, cell-based
In short: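 Cells are seeded at 1 × 10^3/well and treated with peptide (10 μM) for 2 weeks, alone or with JQ1 5 μM, iJMJD6 10 μM, ICI 2.5 μM, or tamoxifen 3 μM (tamoxifen-resistant lines). Colonies are stained with crystal violet, dissolved in 10% acetic acid, and read at 590 nm. Three biological repeats.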

[13] = Toxicity in BALB/c mouse xenografted with human MCF7 cells assessed as change in spleen weight at 12.5 mg/kg, ip administered every 2 days in presence of 50 mg/kg JQ1; assay type: organism-based; conditions: in vivo, 48 h
[14] = Toxicity in BALB/c mouse xenografted with human MCF7 cells assessed as change body weight at 12.5 mg/kg, ip administered every 2 days in presence of 50 mg/kg JQ1; assay type: organism-based; conditions: in vivo, 48 h
[15] = Downregulation of N-myc protein expression in BALB/c mouse tumor xenografted with human MDA-MB-231 cells assessed as fold change in remaining N-myc level at 25 mg/kg, ip administered every 2 days by immunoblotting analysis; assay type: functional
In short: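 Tumours taken from xenograft mice dosed with peptide at 25 mg/kg ip every 2 days. […] Three repeats.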

[16] = Toxicity in BALB/c mouse xenografted with human MDA-MB-231 cells assessed as change in heart morphology at 12.5 mg/kg, ip administered every 2 days in presence of 50 mg/kg JQ1; assay type: organism-based; conditions: in vivo, 48 h; in short: as §5
MDA-MB-231 [17] = assay: Antitumor activity against human MDA-MB-231 cells xenografted in BALB/c nude mouse assessed as reduction in tumor growth at 25 mg/kg, ip administered every 2 days; assay type: functional, organism-based; in short: as §2

Compound	Activity (MCF7 [1])	Activity (MCF7 [2])	Activity [3]	Activity (MCF7 [4])	Activity (MDA-MB-231 [5])	fold change (FC) [6]	fold change (FC) [7]	Activity (MDA-MB-231 [8])	Activity [9]	Activity [10]	Activity [11]	Activity (Mus musculus)	Activity [12]	inhibition (T47D)	Activity [13]	Activity [14]	fold change (FC) [15]	Activity [16]	Activity (MDA-MB-231 [17])
CC[C@H](C)[C@H](NC(=O)[C@H](Cc1ccc(O)cc1)NC(=O)[C@@H]1C[C@@H](O)CN1C(=O)[C@H](C)NC(=O)[C@@H](NC(=O)CCCCCNC(=O)[C@H](CCC(=O)O)NC(=O)CNC(=O)[C@H](CS)NC(=O)[C@H](CCCCN)NC(=O)[C@H](Cc1ccccc1)NC(=O)[C@H](CCCCN)NC(=O)[C@H](CCC(N)=O)NC(=O)[C@H](CC(N)=O)NC(=O)[C@H](CCCNC(=N)N)NC(=O)[C@H](CCCNC(=N)N)NC(=O)[C@H](CCCNC(=N)N)NC(=O)[C@H](CCCNC(=N)N)NC(=O)[C@H](CCC(N)=O)NC(=O)[C@H](CCCNC(=N)N)NC(=O)[C@H](CCCNC(=N)N)NC(=O)[C@H](CCCCN)NC(=O)[C@H](CCCCN)NC(=O)[C@H](CCCNC(=N)N)NC(=O)CNC(=O)[C@@H](N)Cc1ccc(O)cc1)[C@@H](C)CC)C(=O)O (H-YGRKKRRQRRRRNQKFKCGE[Ahx]IA[Hyp]YI-OH)	Active	Active	Non-Toxic	Active	Active	0.44	0.72	Active	Non-Toxic	Non-Toxic	Non-Toxic	Active	Non-Toxic	Active	Non-Toxic	Non-Toxic	0.13	Non-Toxic	Active
H-YGRKKRRQRRRRNQKFKCGE-OH	Active	Active	Non-Toxic	Active	Active	0.22	0.69	Active	Non-Toxic	Non-Toxic	Non-Toxic	Active	Non-Toxic	Active	Non-Toxic	Non-Toxic	0.38	Non-Toxic	Active
